Assay [1] deals with MDA-MB-468. In words: Cytotoxicity against human MDA-MB-468 cells assessed as growth inhibition after 72 hrs by MTT assay. Format: functional. The conditions noted are these: MDA-MB-468, 72 h. The method in brief: (§1)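 Growth inhibition read by MTT after 72 h incubation of the indicated cells with drug; GI50 taken from this assay.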
A general note: Tetrazolium assays rely on reduction of a dye to a coloured formazan, in cell work by metabolically active cells.

Assay [2] in a line: Inhibition of forskolin-stimulated CREB (unknown origin)-mediated gene transcription in HEK293T cells preincubated for 30 mins followed by forskolin-stimulation measured after 6 hrs by luciferase reporter gene assay. Format: cell-based. As to conditions: Homo sapiens, HEK-293T. Put shortly:
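HEK 293T cells transfected with a renilla luciferase reporter driven by three tandem CRE copies. Treated with increasing compound concentrations (50 nM to 50 μM) for 30 min, then forskolin (10 μM) for 6 h, then luciferase measured. Luciferase normalized to lysate protein concentration. IC50 by non-linear regression of dose-response curves.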
In general terms: A reporter such as luciferase makes a cellular process visible.

Assay [3] deals with MDA-MB-231. In words: Cytotoxicity against human MDA-MB-231 cells assessed as growth inhibition after 72 hrs by MTT assay. The conditions noted are these: MDA-MB-231, 72 h. Format: functional. The method in brief: as §1

One may read the GI50 as the concentration giving 50% growth inhibition. The term IC50 denotes the concentration needed to halve the response being measured. A higher IC50 goes with weaker potency in that assay. As for `NCCCOc1cc(C(=O)NCCOc2cc3ccccc3cc2C(=O)Nc2ccc(Cl)cc2O)cc2ccccc12`, the values for the GI50 in assay [1] and in assay [3] were 0.55 µM and 2.68 µM, respectively. Also, in assay [2], half-maximal inhibition (IC50) was put at 17.2 µM.

Take `NCCCOc1cc(C(=O)NCCOc2cc3ccccc3cc2C(=O)Nc2ccc(Cl)cc2O)c2ccccc2c1`: the GI50 in assay [1] came out at 1.65 µM; in assay [3], 3.82 µM. In addition, the IC50 in assay [2] worked out at 19 µM.

For `NCCCOc1c(C(=O)NCCOc2cc3ccccc3cc2C(=O)Nc2ccc(Cl)cc2O)ccc2ccccc12`, the 50% growth inhibitory concentration (GI50) in assay [1] worked out at 1.93 µM; in assay [3], 3.12 µM. The molecule also came in with an IC50 in assay [2] of 24 µM.

Turning to `NCCCOc1ccc2ccccc2c1C(=O)NCCOc1cc2ccccc2cc1C(=O)Nc1ccc(Cl)cc1O`, the GI50 in assay [1] was 1.7 µM; in assay [3], 4.31 µM. In addition, in assay [2], 18.9 µM corresponded to half-maximal inhibition (IC50).

For the origin of these results see ChEMBL document CHEMBL4000230, “Design, synthesis and biological evaluation of regioisomers of 666-15 as inhibitors of CREB-mediated gene transcription” (Bioorg Med Chem Lett, 2017).
